Measured values reported in ChEMBL document CHEMBL1649355, “Synthesis and biological evaluation of novel 2,4-disubstituted-1,3-thiazoles as anti-Candida spp. agents” (2011).
≈ marks a conversion by molar mass, not a printed value.

What was measured:
[1] = system: Nakaseomyces glabratus; experiment: Antifungal activity against Candida glabrata after 24 hrs
[2] = system: [Candida] sake; experiment: Antifungal activity against Candida sake after 24 hrs by broth microdilution method; details: Fermentozyma sake
[3] = system: Pichia kudriavzevii; experiment: Antifungal activity against Candida krusei after 24 hrs by broth microdilution method
[4] = system: Candida albicans; experiment: Antifungal activity against Candida albicans after 24 hrs by broth microdilution method
[5] = system: Candida tropicalis; experiment: Antifungal activity against Candida tropicalis after 24 hrs by broth microdilution method
[6] = system: Nakaseomyces glabratus; experiment: Antifungal activity against Candida glabrata after 24 hrs by MTT assay; format: functional
Method in brief: (§1)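 Broth microdilution in Sabouraud dextrose broth per NCCLS guidance, tested against clinical Candida isolates (20 strains across species). Compounds dissolved in DMSO and serially diluted to final concentrations of 0.125–256. Inoculum 10³/mL. Each plate carried fungus-only and medium-only controls. Incubated 24 h at 37 °C. MIC reported as range per species.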

[7] = system: Candida albicans; experiment: Antifungal activity against Candida albicans after 24 hrs by MTT assay; format: functional
Method in brief: as §1

[8] = system: Pichia kudriavzevii; experiment: Antifungal activity against Candida krusei after 24 hrs by MTT assay; format: functional
Method in brief: as §1

[9] = system: [Candida] sake; experiment: Antifungal activity against Candida sake after 24 hrs by MTT assay; format: functional; details: Fermentozyma sake
Method in brief: as §1

[10] = system: Candida tropicalis; experiment: Antifungal activity against Candida tropicalis after 24 hrs by MTT assay; format: functional
Method in brief: as §1

SMILES: Cc1ccc(-c2csc(N/N=C\c3ccco3)n2)cc1
- MIC [1]: 4 µg/mL (≈ 14.1 µM)
- MIC [2]: 16 µg/mL (≈ 56.5 µM)
- MIC [3]: 32 µg/mL (≈ 113 µM)
- MIC [4]: 0.5 µg/mL (≈ 1.76 µM)
- MIC [5]: 64 µg/mL (≈ 226 µM)

SMILES: COc1ccc(-c2csc(N/N=C\c3ccco3)n2)cc1
- MIC [1]: 4 µg/mL (≈ 13.4 µM)
- MIC [2]: 32 µg/mL (≈ 107 µM)
- MIC [3]: 16 µg/mL (≈ 53.4 µM)
- MIC [4]: 0.5 µg/mL (≈ 1.67 µM)
- MIC [5]: 64 µg/mL (≈ 214 µM)

SMILES: C/C(=N/Nc1nc(-c2ccc(C)cc2)cs1)c1ccco1
- MIC [1]: 4 µg/mL (≈ 13.5 µM)
- MIC [2]: 32 µg/mL (≈ 108 µM)
- MIC [3]: 64 µg/mL (≈ 215 µM)
- MIC [4]: 0.5 µg/mL (≈ 1.68 µM)
- MIC [5]: 64 µg/mL (≈ 215 µM)

SMILES: COc1ccc(-c2csc(N/N=C(/C)c3ccco3)n2)cc1
- MIC [1]: 4 µg/mL (≈ 12.8 µM)
- MIC [2]: 16 µg/mL (≈ 51.1 µM)
- MIC [3]: 16 µg/mL (≈ 51.1 µM)
- MIC [4]: 0.5 µg/mL (≈ 1.6 µM)
- MIC [5]: 128 µg/mL (≈ 408 µM)

SMILES: Cc1ccc(-c2csc(N/N=C\c3cccs3)n2)cc1
- MIC [1]: 0.5 µg/mL (≈ 1.67 µM)
- MIC [2]: 8 µg/mL (≈ 26.7 µM)
- MIC [3]: 16 µg/mL (≈ 53.4 µM)
- MIC [4]: 4 µg/mL (≈ 13.4 µM)
- MIC [5]: 64 µg/mL (≈ 214 µM)

SMILES: COc1ccc(-c2csc(N/N=C\c3cccs3)n2)cc1
- MIC [1]: 0.5 µg/mL (≈ 1.59 µM)
- MIC [2]: 32 µg/mL (≈ 101 µM)
- MIC [3]: 64 µg/mL (≈ 203 µM)
- MIC [4]: 0.125 µg/mL (≈ 0.396 µM)
- MIC [5]: 128 µg/mL (≈ 406 µM)

SMILES: C/C(=N/Nc1nc(-c2ccc(C)cc2)cs1)c1cccs1
- MIC [1]: 2 µg/mL (≈ 6.38 µM)
- MIC [2]: 32 µg/mL (≈ 102 µM)
- MIC [3]: 32 µg/mL (≈ 102 µM)
- MIC [4]: 0.5 µg/mL (≈ 1.6 µM)
- MIC [5]: 128 µg/mL (≈ 408 µM)

SMILES: COc1ccc(-c2csc(N/N=C(/C)c3cccs3)n2)cc1
- MIC [1]: 2 µg/mL (≈ 6.07 µM)
- MIC [2]: 32 µg/mL (≈ 97.1 µM)
- MIC [3]: 64 µg/mL (≈ 194 µM)
- MIC [4]: 0.125 µg/mL (≈ 0.379 µM)
- MIC [5]: 8 µg/mL (≈ 24.3 µM)

SMILES: C/C(=N/Nc1nc(-c2ccc(C)cc2)cs1)c1ccccn1
- MIC [1]: 4 µg/mL (≈ 13 µM)
- MIC [2]: 32 µg/mL (≈ 104 µM)
- MIC [3]: 64 µg/mL (≈ 208 µM)
- MIC [4]: 2 µg/mL (≈ 6.48 µM)
- MIC [5]: 64 µg/mL (≈ 208 µM)

SMILES: COc1ccc(-c2csc(N/N=C(/C)c3ccccn3)n2)cc1
- MIC [1]: 8 µg/mL (≈ 24.7 µM)
- MIC [2]: 32 µg/mL (≈ 98.6 µM)
- MIC [3]: 16 µg/mL (≈ 49.3 µM)
- MIC [4]: 0.5 µg/mL (≈ 1.54 µM)
- MIC [5]: 64 µg/mL (≈ 197 µM)

SMILES: Cc1ccc(-c2csc(N/N=C\c3cccnc3)n2)cc1
- MIC [1]: 0.5 µg/mL (≈ 1.7 µM)
- MIC [2]: 16 µg/mL (≈ 54.4 µM)
- MIC [3]: 32 µg/mL (≈ 109 µM)
- MIC [4]: 0.125 µg/mL (≈ 0.425 µM)
- MIC [5]: 128 µg/mL (≈ 435 µM)

SMILES: COc1ccc(-c2csc(N/N=C\c3cccnc3)n2)cc1
- MIC [1]: 16 µg/mL (≈ 51.5 µM)
- MIC [2]: 16 µg/mL (≈ 51.5 µM)
- MIC [3]: 32 µg/mL (≈ 103 µM)
- MIC [4]: 4 µg/mL (≈ 12.9 µM)
- MIC [5]: 64 µg/mL (≈ 206 µM)

SMILES: C/C(=N/Nc1nc(-c2ccc(C)cc2)cs1)c1cccnc1
- MIC [1]: 2 µg/mL (≈ 6.48 µM)
- MIC [2]: 16 µg/mL (≈ 51.9 µM)
- MIC [3]: 64 µg/mL (≈ 208 µM)
- MIC [4]: 0.5 µg/mL (≈ 1.62 µM)
- MIC [5]: 16 µg/mL (≈ 51.9 µM)

SMILES: COc1ccc(-c2csc(N/N=C(/C)c3cccnc3)n2)cc1
- MIC [1]: 8 µg/mL (≈ 24.7 µM)
- MIC [2]: 32 µg/mL (≈ 98.6 µM)
- MIC [3]: 128 µg/mL (≈ 395 µM)
- MIC [4]: 8 µg/mL (≈ 24.7 µM)
- MIC [5]: 128 µg/mL (≈ 395 µM)

SMILES: Cc1ccc(-c2csc(N/N=C\c3ccncc3)n2)cc1
- MIC [1]: 4 µg/mL (≈ 13.6 µM)
- MIC [2]: 32 µg/mL (≈ 109 µM)
- MIC [3]: 128 µg/mL (≈ 435 µM)
- MIC [4]: 0.5 µg/mL (≈ 1.7 µM)
- MIC [5]: 64 µg/mL (≈ 217 µM)

SMILES: COc1ccc(-c2csc(N/N=C\c3ccncc3)n2)cc1
- MIC [1]: 0.5 µg/mL (≈ 1.61 µM)
- MIC [2]: 32 µg/mL (≈ 103 µM)
- MIC [3]: 16 µg/mL (≈ 51.5 µM)
- MIC [4]: 0.125 µg/mL (≈ 0.403 µM)
- MIC [5]: 16 µg/mL (≈ 51.5 µM)

SMILES: C/C(=N/Nc1nc(-c2ccc(C)cc2)cs1)c1ccncc1
- MIC [1]: 4 µg/mL (≈ 13 µM)
- MIC [2]: 32 µg/mL (≈ 104 µM)
- MIC [3]: 32 µg/mL (≈ 104 µM)
- MIC [4]: 0.5 µg/mL (≈ 1.62 µM)
- MIC [5]: 32 µg/mL (≈ 104 µM)

SMILES: COc1ccc(-c2csc(N/N=C(/C)c3ccncc3)n2)cc1
- MIC [1]: 4 µg/mL (≈ 12.3 µM)
- MIC [2]: 16 µg/mL (≈ 49.3 µM)
- MIC [3]: 128 µg/mL (≈ 395 µM)
- MIC [4]: 0.5 µg/mL (≈ 1.54 µM)
- MIC [5]: 32 µg/mL (≈ 98.6 µM)

SMILES: Cc1ccc(-c2csc(N/N=C\c3cccc4ccccc34)n2)cc1
- MIC [1]: 16 µg/mL (≈ 46.6 µM)
- MIC [2]: 32 µg/mL (≈ 93.2 µM)
- MIC [3]: 16 µg/mL (≈ 46.6 µM)
- MIC [4]: 2 µg/mL (≈ 5.82 µM)
- MIC [5]: 16 µg/mL (≈ 46.6 µM)

SMILES: COc1ccc(-c2csc(N/N=C\c3cccc4ccccc34)n2)cc1
- MIC [1]: 2 µg/mL (≈ 5.56 µM)
- MIC [2]: 16 µg/mL (≈ 44.5 µM)
- MIC [3]: 32 µg/mL (≈ 89 µM)
- MIC [4]: 4 µg/mL (≈ 11.1 µM)
- MIC [5]: 64 µg/mL (≈ 178 µM)

SMILES: C/C(=N/Nc1nc(-c2ccc(C)cc2)cs1)c1ccc2ccccc2c1
- MIC [1]: 0.5 µg/mL (≈ 1.4 µM)
- MIC [2]: 16 µg/mL (≈ 44.8 µM)
- MIC [3]: 32 µg/mL (≈ 89.5 µM)
- MIC [4]: 2 µg/mL (≈ 5.59 µM)
- MIC [5]: 4 µg/mL (≈ 11.2 µM)

SMILES: COc1ccc(-c2csc(N/N=C(/C)c3ccc4ccccc4c3)n2)cc1
- MIC [1]: 2 µg/mL (≈ 5.36 µM)
- MIC [2]: 16 µg/mL (≈ 42.8 µM)
- MIC [3]: 256 µg/mL (≈ 685 µM)
- MIC [4]: 2 µg/mL (≈ 5.36 µM)
- MIC [5]: 64 µg/mL (≈ 171 µM)

SMILES: Cc1ccc(-c2csc(N/N=C\c3ccc4c(c3)OCO4)n2)cc1
- MIC [1]: 4 µg/mL (≈ 11.9 µM)
- MIC [2]: 8 µg/mL (≈ 23.7 µM)
- MIC [3]: 64 µg/mL (≈ 190 µM)
- MIC [4]: 0.125 µg/mL (≈ 0.37 µM)
- MIC [5]: 16 µg/mL (≈ 47.4 µM)

SMILES: COc1ccc(-c2csc(N/N=C\c3ccc4c(c3)OCO4)n2)cc1
- MIC [1]: 4 µg/mL (≈ 11.3 µM)
- MIC [2]: 8 µg/mL (≈ 22.6 µM)
- MIC [3]: 64 µg/mL (≈ 181 µM)
- MIC [4]: 0.5 µg/mL (≈ 1.41 µM)
- MIC [5]: 64 µg/mL (≈ 181 µM)

SMILES: Cc1ccc(-c2csc(N/N=C\c3c[nH]c4ccccc34)n2)cc1
- MIC [1]: 4 µg/mL (≈ 12 µM)
- MIC [2]: 32 µg/mL (≈ 96.3 µM)
- MIC [3]: 32 µg/mL (≈ 96.3 µM)
- MIC [4]: 0.125 µg/mL (≈ 0.376 µM)
- MIC [5]: 64 µg/mL (≈ 193 µM)

SMILES: COc1ccc(-c2csc(N/N=C\c3c[nH]c4ccccc34)n2)cc1
- MIC [1]: 0.5 µg/mL (≈ 1.44 µM)
- MIC [2]: 8 µg/mL (≈ 23 µM)
- MIC [3]: 64 µg/mL (≈ 184 µM)
- MIC [4]: 32 µg/mL (≈ 91.8 µM)
- MIC [5]: 64 µg/mL (≈ 184 µM)

SMILES: C/C(=N/Nc1nc(-c2ccc(C)cc2)cs1)c1cc2ccccc2oc1=O
- MIC [6]: 0.5 µg/mL (≈ 1.33 µM)
- MIC [7]: 0.125 µg/mL (≈ 0.333 µM)
- MIC [8]: 128 µg/mL (≈ 341 µM)
- MIC [9]: 32 µg/mL (≈ 85.2 µM)
- MIC [10]: 128 µg/mL (≈ 341 µM)

SMILES: COc1ccc(-c2csc(N/N=C(/C)c3cc4ccccc4oc3=O)n2)cc1
- MIC [1]: 2 µg/mL (≈ 5.11 µM)
- MIC [2]: 32 µg/mL (≈ 81.7 µM)
- MIC [3]: 32 µg/mL (≈ 81.7 µM)
- MIC [4]: 2 µg/mL (≈ 5.11 µM)
- MIC [5]: 2 µg/mL (≈ 5.11 µM)

SMILES: Clc1ccccc1C(c1ccccc1)(c1ccccc1)n1ccnc1 [CLOTRIMAZOLE]
- MIC [1]: 2 µg/mL (≈ 5.8 µM)
- MIC [2]: 16 µg/mL (≈ 46.4 µM)
- MIC [4]: 2 µg/mL (≈ 5.8 µM)

SMILES: OC(Cn1cncn1)(Cn1cncn1)c1ccc(F)cc1F [FLUCONAZOLE]
- MIC [1]: 4 µg/mL (≈ 13.1 µM)
- MIC [2]: 32 µg/mL (≈ 104 µM)
- MIC [3]: 8 µg/mL (≈ 26.1 µM)
- MIC [4]: 4 µg/mL (≈ 13.1 µM)
- MIC [5]: 4 µg/mL (≈ 13.1 µM)
